Measured values from article PMC7004556 (Cancer Science, 2020).
Entries after “also recorded” stand apart in the source; their conditions may differ. Marks after values point to notes of the source that are not given here.

Key:
Phase I pharmacokinetics = assay type: in vivo, human; conditions: for AUC(0‐t) / C avg / C max / C min / T max / AUC(0‐inf) / CL/F / T 1/2 / Vz/F: oral; for T max: median (range)
Procedure, shortened: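 Plasma was sampled predose in all cycles and after dosing up to cycle 3. Plasma (100 µL) plus IS and 5 mmol/L ammonium hydrogen carbonate underwent solid-phase extraction, with methanol/formic acid elution. Drug in plasma and urine was quantified by LC-MS/MS: ODS column at 40°C, isocratic 40:60 water/acetonitrile-water with 15 mmol/L ammonium hydrogen carbonate, 0.25 mL/minute, positive-mode MRM. Parameters came from non-compartmental analysis.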

advanced solid tumors = test: Antitumor activity by RECIST v1.1 in phase I; assay type: in vivo, human
Procedure, shortened: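 Tumours assessed by CT and/or MRI per RECIST v1.1 at screening, every 8 weeks from cycle 1 day 1, and at discontinuation. Oral once-daily dosing ran in 28-day cycles. Best overall response was scored in patients with ≥1 RECIST target lesion. The efficacy set covered treated patients with a baseline and ≥1 post-baseline assessment.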

FGFR = conditions: SNU‐16 cells, dose‐dependent; cited from earlier work
[1] = system: tumors harboring FGFR abnormalities; conditions: mice with tumors metastasized to the lung; cited from earlier work
FGFR pathway = test: Pharmacodynamic markers of FGFR pathway inhibition; assay type: in vivo, human; conditions: QD
Procedure, shortened: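 Blood was drawn before dosing in cycles 0, 1 and later odd cycles, and after the cycle 0 dose on days 1-4. FGF23 was measured by solid-phase sandwich ELISA (mouse anti-human FGF23 capture, peroxidase-conjugated mouse anti-human FGF23 detection, colorimetric). 1,25-(OH)2-vitamin D was measured by double-antibody RIA (sheep antibody 16-18 h, 125I tracer, cellulose-conjugated donkey anti-sheep IgG, γ-counting). Serum phosphate was also tracked.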

[2] = system: patients with advanced solid tumors; test: Phase I dose escalation: safety and tolerability; assay type: in vivo, human
Procedure, shortened: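 Patients received a single 1 mg oral dose on cycle 0 day 1, then a washout on days 2-7. Oral once-daily dosing followed in 28-day cycles from day 8-10. Doses were escalated by mTPI design (target DLT rate 25% ± 5%). DLTs were assessed over cycles 0-1 against predefined haematological, non-haematological, calcification and hyperphosphataemia criteria. AEs were coded by MedDRA v20.1 and graded by CTCAE v4.03.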

[3] = repeated dose QD, 30 mg (n = 2), mean
[4] = repeated dose QD, 60 mg (n = 2), mean
[5] = repeated dose QD, 100 mg (n = 3), mean ± SD
[6] = repeated dose QD, 140 mg (n = 3), mean ± SD
[7] = repeated dose QD, 180 mg (n = 3), mean ± SD
[8] = single dose, 30 mg (n = 2), mean
[9] = single dose, 60 mg (n = 3), mean ± SD
[10] = single dose, 100 mg (n = 3), mean ± SD
[11] = single dose, 140 mg (n = 3), mean ± SD
[12] = single dose, 180 mg (n = 3), mean ± SD

## CNC(=O)n1ccc2cc(Oc3ccnc(NC(=O)c4ccc(C5CCN(CCO)CC5)cc4)c3)c(OCCOC)cc21 [E7090]
Phase I pharmacokinetics; 1‐16‐mg cohorts
  Plasma concentrations at 72 hours after dosing: below the limit of quantification
Phase I pharmacokinetics; [3]
  AUC(0‐t): 162 ng·h/mL
  C avg: 7 ng/mL
  C max: 13 ng/mL
  C min: 5 ng/mL
Phase I pharmacokinetics; repeated dose QD, 30 mg (n = 2)
  T max: 4 (3‐5) h
Phase I pharmacokinetics; [4]
  AUC(0‐t): 507 ^a h × ng/mL
  C avg: 21 ^a ng/mL
  C max: 51 ^a ng/mL
  C min: 11 ^a ng/mL
Phase I pharmacokinetics; repeated dose QD, 60 mg (n = 2)
  T max: 3 (2‐3) ^a h
Phase I pharmacokinetics; [5]
  AUC(0‐t): 1340 ± 437 ng·h/mL
  C avg: 56 ± 18 ng/mL
  C max: 116 ± 4 ng/mL
  C min: 22 ± 9 ng/mL
Phase I pharmacokinetics; repeated dose QD, 100 mg (n = 3)
  T max: 3 (2‐5) h
Phase I pharmacokinetics; [6]
  AUC(0‐t): 4700 ± 3380 ng·h/mL
  C avg: 196 ± 141 ng/mL
  C max: 372 ± 173 ng/mL
  C min: 117 ± 116 ng/mL
Phase I pharmacokinetics; repeated dose QD, 140 mg (n = 3)
  T max: 5 (3‐5) h
Phase I pharmacokinetics; [7]
  AUC(0‐t): 3860 ± 764 ng·h/mL
  C avg: 161 ± 32 ng/mL
  C max: 337 ± 60 ng/mL
  C min: 65 ± 19 ng/mL
Phase I pharmacokinetics; repeated dose QD, 180 mg (n = 3)
  T max: 5 (3‐5) h
Phase I pharmacokinetics; [8]
  AUC(0‐inf): 239 ng·h/mL
  AUC(0‐t): 222 ng·h/mL
  C max: 28 ng/mL
  CL/F: 127 L/h
  T 1/2: 23 h
  Vz/F: 4180 L
Phase I pharmacokinetics; single dose, 30 mg (n = 2)
  T max: 3 (1‐5) h
Phase I pharmacokinetics; [9]
  AUC(0‐inf): 554 ± 247 ng·h/mL
  AUC(0‐t): 533 ± 257 ng·h/mL
  C max: 39 ± 5 ng/mL
  CL/F: 121 ± 43 L/h
  T 1/2: 23 ± 8 h
  Vz/F: 3790 ± 1240 L
Phase I pharmacokinetics; single dose, 60 mg (n = 3)
  T max: 3 (3‐5) h
Phase I pharmacokinetics; [10]
  AUC(0‐inf): 1120 ± 479 ng·h/mL
  AUC(0‐t): 1080 ± 474 ng·h/mL
  C max: 86 ± 31 ng/mL
  CL/F: 103 ± 48 L/h
  T 1/2: 15 ± 2 h
  Vz/F: 2310 ± 1360 L
Phase I pharmacokinetics; single dose, 100 mg (n = 3)
  T max: 5 (3‐5) h
Phase I pharmacokinetics; [11]
  AUC(0‐inf): 4050 ± 3340 ng·h/mL
  AUC(0‐t): 3960 ± 3230 ng·h/mL
  C max: 227 ± 118 ng/mL
  CL/F: 59 ± 50 L/h
  T 1/2: 27 ± 12 h
  Vz/F: 1670 ± 617 L
Phase I pharmacokinetics; single dose, 140 mg (n = 3)
  T max: 5 (3‐5) h
Phase I pharmacokinetics; [12]
  AUC(0‐inf): 2610 ± 921 ng·h/mL
  AUC(0‐t): 2570 ± 933 ng·h/mL
  C max: 154 ± 38 ng/mL
  CL/F: 74 ± 22 L/h
  T 1/2: 24 ± 10 h
  Vz/F: 2550 ± 1550 L
Phase I pharmacokinetics; single dose, 180 mg (n = 3)
  T max: 2 (2‐5) h
Phase I pharmacokinetics; up to 180 mg
  C max and AUC(0‐ t ) versus dose: Dose‐dependent increases
Advanced solid tumors; 30‐mg cohort
  Antitumor activity in cholangiocarcinoma with FGFR2 fusion: did not show potent antitumor activity
Advanced solid tumors; 180‐mg cohort, gastric cancer with FGFR2 amplification, cycle 3 day 1, from 38 to 11 mm
  Reduction in diameter of the target lesion: 71%
FGFR
  Phosphorylation of downstream molecules including FRS2α, ERK1/2, and AKT: inhibited phosphorylation
[1]
  Survival effect: significantly prolonged survival effect
FGFR pathway
  Doses with sufficient FGFR pathway inhibition: ≥ 100 mg
[2]; 1 mg QD to 140 mg QD, cycle 0‐cycle 1
  Dose‐limiting toxicity (DLT): No DLT was observed; also recorded: no DLT were reported
[2]; 60 mg (n = 3), any grade
  ALT increased, treatment‐related TEAE: 1 (33.3) n (%)
  Anemia, treatment‐related TEAE: 1 (33.3) n (%)
  Blood creatinine increased, treatment‐related TEAE: 2 (66.7) n (%)
  Diarrhea, treatment‐related TEAE: 2 (66.7) n (%)
